Hits are enriched below; roughly 4.2% of the tested compounds scored in any of these assays.
CHOP inh: CHOP inhibition in unfolded protein response; CHO-K1 CHOP-promoter luciferase, tunicamycin-induced, 15-18 h; inhibition, % at 10 µM; actives 3.8% (n = 220,000); AID 2732;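 active = compounds that reduced the stress-induced luciferase reporter signal by more than about 70% of percent inhibition, limit read from the data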;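 note: 0% = tunicamycin plus vehicle and 100% = wells without tunicamycin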
ANO1 block: mouse TMEM16A channel inhibition, primary screen; Q8BHY3; HEK293 TMEM16A/YFP iodide influx fluorescence, ionomycin; normalized B-score (activity score, 25-100; higher = stronger inhibition) at 10 µM; actives 1.2% (n = 310,000); AID 588511;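 active = ratio plate-corrected score three or more library SD toward inhibition, starting fluorescence score within five deviations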;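 note: score derived from kinetic fluorescence span divided by baseline fluorescence per well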
Target sequence (Q8BHY3 whole entry, looked up): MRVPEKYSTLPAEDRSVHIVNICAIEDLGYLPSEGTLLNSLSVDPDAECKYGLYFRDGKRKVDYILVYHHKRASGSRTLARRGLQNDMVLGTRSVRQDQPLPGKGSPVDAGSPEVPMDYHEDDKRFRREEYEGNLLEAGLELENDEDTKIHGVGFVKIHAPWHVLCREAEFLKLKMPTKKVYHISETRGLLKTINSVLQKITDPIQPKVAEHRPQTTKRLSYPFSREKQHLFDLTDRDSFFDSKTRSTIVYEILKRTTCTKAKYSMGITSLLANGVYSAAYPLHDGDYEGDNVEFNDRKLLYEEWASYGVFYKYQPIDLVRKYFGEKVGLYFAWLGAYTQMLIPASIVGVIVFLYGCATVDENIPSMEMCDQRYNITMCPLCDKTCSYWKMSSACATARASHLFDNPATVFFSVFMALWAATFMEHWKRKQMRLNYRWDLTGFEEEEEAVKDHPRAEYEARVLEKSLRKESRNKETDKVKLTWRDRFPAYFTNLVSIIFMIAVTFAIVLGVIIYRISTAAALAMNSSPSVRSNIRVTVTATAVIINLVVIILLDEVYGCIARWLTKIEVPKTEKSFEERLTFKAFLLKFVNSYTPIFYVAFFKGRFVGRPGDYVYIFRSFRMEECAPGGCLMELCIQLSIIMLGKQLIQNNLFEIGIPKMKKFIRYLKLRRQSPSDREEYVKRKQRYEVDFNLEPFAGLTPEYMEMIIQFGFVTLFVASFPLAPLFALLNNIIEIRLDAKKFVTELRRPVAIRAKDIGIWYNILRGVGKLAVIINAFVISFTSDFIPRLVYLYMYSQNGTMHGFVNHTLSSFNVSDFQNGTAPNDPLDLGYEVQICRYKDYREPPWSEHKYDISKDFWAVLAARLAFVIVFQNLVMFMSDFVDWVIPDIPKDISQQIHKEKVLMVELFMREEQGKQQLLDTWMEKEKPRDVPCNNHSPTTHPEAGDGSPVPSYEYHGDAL
UPR XBP1 act: activators of adaptive arm of unfolded protein response (XBP1); CHO-XBP1 luciferase reporter, IRE1-XBP1 UPR activation, luminescence; percent of tunicamycin response, DMSO as zero; activation, % at 20 µM; actives 0.33% (n = 330,000); AID 463104;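 active = versus positive control, 20 µM dose yields 30% or more activation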;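 note: 100% = tunicamycin at 10 µg/mL and 0% = DMSO only wells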
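Material: CHO-XBP1 cells stably carrying IRE1-XBP1-driven luciferase reporter | Medium: F12 with 10% serum | Compound dosing: 20 µM single concentration, DMSO 1% | Incubation: Overnight seeding at 37 °C, 6 h compound treatment at 37 °C | Detection: Steady-Glo luminescence read | Read-out basis: % activation of reporter signal versus tunicamycin and DMSO controls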
UPR CHOP act: activators of apoptotic arm of unfolded protein response (CHOP). CHO-CHOP luciferase reporter, UPR activation, luminescence; percent of tunicamycin response over DMSO baseline. activation, % at 10 µM. actives 0.34% (n = 330,000);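 active = at 10 µM dose, activation of 40% or more, normalized to positive control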;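 note: 100% = tunicamycin at 10 µg/mL and 0% = DMSO alone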
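Material: CHO-CHOP cells, stable luciferase reporter of PERK-eIF2a-CHOP signalling; quantity: 500 reporter cells seeded per well; buffer or medium: F12 medium containing 10% fetal bovine serum; compound: one dose, 10 µM in 0.5% DMSO; incubation: 6 h compound treatment, 37 °C; measured by: Steady-Glo luciferase luminescence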
Hep lipid drop: hepatic lipid droplet formation modulation; AML12 mouse hepatocytes, oleate lipid droplets, BODIPY imaging; inhibition, % at 6.5 µM; actives 0.4% (n = 240,000); AID 1656;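 active = lipid droplet intensity inhibited by at least 50%, with more than 500 cells counted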
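Technique: fluorescence imaging, 20x objective, two fields per well / Assay system: AML12 hepatocytes (mouse) / Measure: % inhibition of lipid droplet signal / Doses: 6.5 µM single-point dosing / Incubation: overnight exposure / Reagent: 100 µM oleic acid challenge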
TMEM16A act: activates or potentiates the mouse TMEM16A chloride channel | AID 623877 | actives 0.3% (n = 340,000) | Q8BHY3 | HEK293 TMEM16A/YFP-H148Q/I152L, iodide quench fluorescence; stronger effect = lower value | B-score at 10 µM;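 active = fluorescence-ratio B-score plate-corrected deviation score at least 3 library SD below zero, with starting fluorescence score within 5 deviations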;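 note: channel opened by trigger with iodide after compound preincubation; score built on the fluorescence ratio of max minus min over baseline; more negative score means more quench and so TMEM16A activation or potentiation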
CHOP confirm: confirmation of CHOP induction inhibitors; actives 45% (n = 2,100); AID 504437; shares compounds with CHOP inh; CHO-CHOP promoter luciferase reporter, tunicamycin-induced, luminescence; inhibition, % at 10 µM;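 active = mean of three repeat readings of reporter signal inhibition above a set limit, cut at about 70% in these data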;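 note: 0% = tunicamycin plus vehicle and 100% = wells lacking tunicamycin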
Starred values were filed as active, the others as inactive; i = inactive; nt = not tested or not shown.

SMILES | CHOP inh | ANO1 block | UPR XBP1 act | UPR CHOP act | Hep lipid drop | TMEM16A act | CHOP confirm
CCOc1ccc2nc(NC(=O)CSc3nc4c(c(=O)n(C)c(=O)n4C)n3C(C)C)sc2c1 | 105.4* | i | 4.4 | 0.9 | nt | i | 84.4*
Cc1ccccc1C(=O)NNC(=S)NC(=O)c1ccc(Cl)cc1Cl | 96.4* | 100* | -1.2 | -1.4 | -3.3 | i | 11.6
CC(C)c1ccc(CC(C)C2C3=C(CCCC3=O)OC3=C2C(=O)CCC3)cc1 (stereo not given) | 103.9* | i | -5.3 | -1.1 | 1.2 | i | 58.1
CC(=O)Nc1ccc(S(=O)(=O)N2CCC(C(=O)N[C@@H](C)C(=O)NC3CCCC3)CC2)cc1 | nt | i | -2.2 | -0.4 | 15.8 | i | nt
Cc1ccc(-n2ncc(Br)c(Br)c2=O)cc1 | 104.8* | nt | nt | nt | -0.5 | i | 120.8*
Cc1cccc2cc(C#N)c(NCCCNS(=O)(=O)c3ccc(Cl)cc3)nc12 | 103.6* | i | -0.6 | -1.5 | 4.0 | i | 53.6
Cc1cc2nc(-c3ccc(SCC(=O)N4CCc5ccccc54)nc3)[nH]c2cc1C | 107.2* | i | 10.1 | 5.9 | nt | i | 25.6
COc1ccc(-c2cc(C(F)(F)F)nc(S(=O)(=O)CCCC(=O)Nc3cc(C)on3)n2)cc1OC | 105.8* | nt | nt | nt | -11.3 | i | -140.3
COc1ccc(-c2nc3ccc(N4CCCC4)cc3c(=O)[nH]2)cc1OC | 103.0* | i | 7.3 | 3.0 | nt | i | 15.7
CC(NC(=O)COc1ccccc1)C(c1ccccc1)N1CCN(C)CC1 (stereo not given) | 98.3* | i | -3.7 | 0.1 | nt | i | 21.2
CCN(C(=O)c1cc2c(=O)[nH]c3ccc(C)cc3c2s1)c1cccc(C)c1 | 97.8* | i | 9.6 | 2.0 | 2.5 | i | 18.2
COc1ccc(Cc2nc(-c3ccc(Cl)cc3)no2)cc1 | 54.6 | i | 2.4 | 2.7 | 3.9 | i | nt
Cn1c(N)c(C(=O)COC(=O)c2ccccn2)c(=O)n(C)c1=O | 15.8 | i | -1.5 | -1.1 | 14.4 | i | nt
Cc1cc(C=O)sc1[B-](F)(F)F | nt | nt | nt | nt | nt | i | nt
COC(=O)c1ccc(/C=C2\N=C(SC)SC2=O)cc1 | 53.3 | i | -1.1 | -0.4 | -0.5 | i | nt
O=C(c1ccccc1)N1CCN(C(=O)c2nn3c(C(F)(F)F)cc(-c4ccccc4)nc3c2Br)CC1 | nt | i | 3.0 | 1.1 | 6.5 | i | nt
CC(=O)c1cccc(NC(=O)N[C@@H](CC(C)C)C(=O)O)c1 | 1.4 | i | -0.9 | -1.2 | nt | i | nt
Cc1ccc(N(Cc2cc(=O)[nH]c3ccccc23)C(=O)CCl)c(C)c1 | nt | i | -4.3 | 5.9 | -13.4 | i | nt
O=C(N/N=C/c1cccc(F)c1)c1c(O)c2ccccc2[nH]c1=O | 104.4* | i | nt | nt | -0.6 | i | 92.7*
Nc1ncnc2c1nc(Sc1ccc(Cl)cc1)n2C1OC2COP(=O)(O)O[C@@H]2[C@@H]1O (stereo not given in full) | -15.9 | nt | nt | nt | nt | nt | nt
CC(=O)Nc1cc2c3c(c1)CCC(=O)N3CCC2 | nt | i | -2.5 | 1.2 | -4.8 | i | nt
O=C(O)c1ccc(N2C(=O)C3ON(c4ccccc4)C(c4ccccc4F)C3C2=O)cc1 (stereo not given) | 10.6 | i | -1.0 | 0.2 | nt | i | nt
O=C(CNc1cccc2ccccc12)N/N=C/C(Br)=C/c1ccccc1 | 105.5* | i | 1.5 | 1.6 | nt | i | 9.9
CCN(CC)Cc1c(C(=O)N2CCc3ccccc3C2)nc2ccc(Cl)cn12 | 15.5 | i | -1.5 | -0.3 | -2.7 | i | nt

Assay outcomes deposited in PubChem by several laboratories.
